Source: ChEMBL document CHEMBL2157978, “Design, synthesis, and biological evaluation of nonsteroidal cycloalkane[d]isoxazole-containing androgen receptor modulators” (J Med Chem, 2012)
Residue numbers refer to the chain shown, from its start. Activity calls are given as the source filed them.

Columns and labels:
Androgen receptor = target: T1, Androgen receptor (Homo sapiens, UniProt P10275); test: Displacement of [3H]R1881 from wild type human androgen receptor expressed in COS-1 cells co-transfected with pSG5 after 2 hrs by scintillation assay
T1 sequence (P10275 whole entry): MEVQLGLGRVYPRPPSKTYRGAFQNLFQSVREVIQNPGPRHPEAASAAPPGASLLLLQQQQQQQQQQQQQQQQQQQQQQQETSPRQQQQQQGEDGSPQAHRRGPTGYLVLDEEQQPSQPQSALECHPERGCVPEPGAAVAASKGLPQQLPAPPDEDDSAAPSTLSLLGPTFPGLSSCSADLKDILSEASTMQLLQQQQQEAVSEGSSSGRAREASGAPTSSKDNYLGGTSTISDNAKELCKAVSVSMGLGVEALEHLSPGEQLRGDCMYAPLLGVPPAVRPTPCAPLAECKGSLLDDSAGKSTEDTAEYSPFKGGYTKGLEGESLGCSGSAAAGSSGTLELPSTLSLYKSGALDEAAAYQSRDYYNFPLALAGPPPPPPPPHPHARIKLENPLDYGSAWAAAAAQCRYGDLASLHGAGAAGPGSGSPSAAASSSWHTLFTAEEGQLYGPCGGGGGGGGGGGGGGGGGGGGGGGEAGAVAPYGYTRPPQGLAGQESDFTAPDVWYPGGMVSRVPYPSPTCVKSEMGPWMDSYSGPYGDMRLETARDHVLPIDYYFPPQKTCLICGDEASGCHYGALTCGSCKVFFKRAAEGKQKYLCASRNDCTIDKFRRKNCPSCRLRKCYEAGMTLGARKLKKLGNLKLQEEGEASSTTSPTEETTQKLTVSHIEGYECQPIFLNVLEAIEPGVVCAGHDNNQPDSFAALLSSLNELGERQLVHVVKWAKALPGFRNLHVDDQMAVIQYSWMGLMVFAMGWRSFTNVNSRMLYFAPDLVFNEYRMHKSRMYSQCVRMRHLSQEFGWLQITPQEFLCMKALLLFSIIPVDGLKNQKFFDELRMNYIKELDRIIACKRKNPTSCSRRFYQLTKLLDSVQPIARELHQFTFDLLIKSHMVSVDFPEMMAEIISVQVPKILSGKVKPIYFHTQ

[1] = target: T2, Androgen receptor (Homo sapiens) (UniProt P10275); test: Agonist activity at wild type human androgen receptor expressed in COS-1 cells co-transfected with pSG5 assessed as effect on testosterone induced luciferase activity at 10 uM after 18 hrs relative untreated control; assay type: functional, cell-based
T2 sequence (whole entry): T1 sequence (P10275 whole entry)

[2] = target: Luciferin 4-monooxygenase (Photinus pyralis) (UniProt P08659); test: Inhibition of Photinus pyralis recombinant luciferase at 10 uM incubated for 20 mins
Luciferin 4-monooxygenase (Photinus pyralis), sequence (P08659 whole entry): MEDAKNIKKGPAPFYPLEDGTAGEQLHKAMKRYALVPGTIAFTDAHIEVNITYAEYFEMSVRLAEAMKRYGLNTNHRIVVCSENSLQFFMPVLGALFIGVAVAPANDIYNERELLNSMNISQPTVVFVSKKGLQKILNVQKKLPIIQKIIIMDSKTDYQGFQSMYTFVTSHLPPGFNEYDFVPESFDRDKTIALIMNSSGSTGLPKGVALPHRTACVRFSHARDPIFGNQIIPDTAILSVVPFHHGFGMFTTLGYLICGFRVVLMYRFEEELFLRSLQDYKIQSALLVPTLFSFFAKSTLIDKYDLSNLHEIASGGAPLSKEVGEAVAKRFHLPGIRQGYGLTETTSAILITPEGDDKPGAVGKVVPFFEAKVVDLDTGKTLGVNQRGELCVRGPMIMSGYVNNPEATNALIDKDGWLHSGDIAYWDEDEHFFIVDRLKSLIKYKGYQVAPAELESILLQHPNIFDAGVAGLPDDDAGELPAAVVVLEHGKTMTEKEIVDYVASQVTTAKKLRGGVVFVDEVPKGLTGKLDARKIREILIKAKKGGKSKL
Method in brief: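 Purified firefly luciferase diluted to 0.1 μg/mL in 1x Reporter Lysis Buffer, with compound added from ethanol stocks (10⁻³–10⁻⁷ mol/L dilutions) in triplicate. Incubated 20 min at rt, then luciferase substrate added and luminescence read. Blank (lysis buffer) and ethanol-vehicle controls were included.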

[3] = target: T2, Androgen receptor (Homo sapiens); test: Agonist activity at wild type human androgen receptor expressed in COS-1 cells co-transfected with pSG5 assessed as effect on testosterone induced luciferase activity at 1 nM to 10 uM after 18 hrs relative untreated control; assay type: functional, cell-based
Method in brief: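 COS-1 cells were seeded in DMEM with 10% dextran-charcoal-treated FBS. After switching to 2.5% FBS, they were transfected for 24 h with pSG5-hAR, the pProbasin(−285/+32)-Luc reporter and a pCMVβ internal control. […] Luciferase was normalized to β-galactosidase and protein.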

[4] = target: T2, Androgen receptor (Homo sapiens); test: Potency index, ratio of RBA of hydroxyflutamide to RBA of compound for human androgen receptor
[5] = system: Androgen receptor (Homo sapiens), P10275 [T878A]; test: Antagonist activity at human Androgen receptor T877A mutant expressed in COS-1 cells co-transfected with pSG5 assessed as reduction in testosterone induced luciferase activity at 10 uM after 18 hrs relative untreated control; assay type: functional, cell-based
Androgen receptor (Homo sapiens), P10275 [T878A], sequence (P10275 whole entry T878A): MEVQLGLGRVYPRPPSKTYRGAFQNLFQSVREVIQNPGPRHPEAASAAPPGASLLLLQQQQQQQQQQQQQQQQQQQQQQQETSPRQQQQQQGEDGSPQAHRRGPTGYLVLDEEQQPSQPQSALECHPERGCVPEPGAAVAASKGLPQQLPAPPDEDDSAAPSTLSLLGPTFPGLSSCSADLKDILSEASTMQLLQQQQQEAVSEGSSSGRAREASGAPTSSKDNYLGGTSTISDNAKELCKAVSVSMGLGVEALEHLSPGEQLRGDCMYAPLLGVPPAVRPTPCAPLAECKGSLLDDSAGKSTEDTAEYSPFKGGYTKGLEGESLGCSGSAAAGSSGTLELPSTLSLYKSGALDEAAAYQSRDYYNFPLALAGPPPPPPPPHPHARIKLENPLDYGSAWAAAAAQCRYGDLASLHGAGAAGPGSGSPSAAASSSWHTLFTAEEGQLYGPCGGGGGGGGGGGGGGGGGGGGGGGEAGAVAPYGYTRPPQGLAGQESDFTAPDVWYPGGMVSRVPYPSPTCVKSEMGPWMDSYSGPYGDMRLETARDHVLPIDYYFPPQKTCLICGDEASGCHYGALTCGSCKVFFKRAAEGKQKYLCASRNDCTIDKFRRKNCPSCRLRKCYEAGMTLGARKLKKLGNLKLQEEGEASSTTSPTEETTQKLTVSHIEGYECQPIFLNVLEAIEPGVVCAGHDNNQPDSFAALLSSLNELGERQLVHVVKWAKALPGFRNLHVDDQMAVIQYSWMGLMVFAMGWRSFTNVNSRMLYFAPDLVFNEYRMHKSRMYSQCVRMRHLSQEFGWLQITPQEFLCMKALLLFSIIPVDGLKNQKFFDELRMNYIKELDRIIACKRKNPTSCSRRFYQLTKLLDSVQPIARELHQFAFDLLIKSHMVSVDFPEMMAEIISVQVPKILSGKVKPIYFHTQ
Method in brief: (§1)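 COS-1 cells were grown in DMEM with dextran-charcoal-treated FBS (2.5% during transfection). They were transfected for 24 h with pSG5-hART877A or pSG5-hARW741L, plus the pProbasin(−285/+32)-Luc reporter and a pCMVβ control.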

[6] = system: T3, Androgen receptor (Homo sapiens), P10275 [W742L]; test: Antagonist activity at human Androgen receptor W741L mutant expressed in COS-1 cells co-transfected with pSG5 assessed as reduction in testosterone induced luciferase activity at 10 uM after 18 hrs relative untreated control; assay type: functional, cell-based
T3 sequence (whole entry): T1 sequence (P10275 whole entry) with W742L
Method in brief: as §1

[7] = target: T2, Androgen receptor (Homo sapiens); test: Potency index, ratio of RBA of (R)-bicalutamide to RBA of compound for human androgen receptor

Row | SMILES | IC50 (Androgen receptor) [µM] | Activity [1] | inhibition [2] | Activity [3] | Ratio [4] | Activity [5] | Activity [6] | Ratio [7]
1 | O=[N+]([O-])c1ccc(C2=NOC3CCCCCC23)cc1C(F)(F)F (racemic) | 0.105 | inactive | inactive | – | – | – | – | –
2 | N#Cc1ccc(C2=NOC3CCCCCC23)cc1C(F)(F)F (racemic) | 0.0437 | inactive | inactive | – | – | – | – | –
3 | O=[N+]([O-])c1ccc(C2=NOC3CCCC23)c(C(F)(F)F)c1 (racemic) | 0.269 | inactive | inactive | – | – | – | – | –
4 | Fc1ccc(C2=NOC3CCCC23)cc1C(F)(F)F (racemic) | 1.48 | inactive | inactive | – | – | – | – | –
5 | N#Cc1ccc(C2=NOC3CCCCC23)cc1C(F)(F)F (racemic) | 0.0275 | inactive | inactive | inactive | 8 | Active | Active | 4
6 | N#Cc1ccc(C2=NOC3CCCC23)c(C(F)(F)F)c1 (racemic) | 0.447 | inactive | inactive | – | – | – | – | –

Second part, led by results:

Row | IC50 (Androgen receptor) [µM] | Activity [1] | inhibition [2] | SMILES | Activity [3] | Ratio [4] | Activity [5] | Activity [6] | Ratio [7]
7 | 11 | inactive | inactive | Fc1ccc(C2=NOC3CCCCCC23)cc1C(F)(F)F (racemic) | – | – | – | – | –
8 | 0.12 | inactive | inactive | O=[N+]([O-])c1ccc(C2=NOC3CCCCC23)cc1C(F)(F)F (racemic) | inactive | – | Active | Active | –
9 | 1.1 | inactive | inactive | Fc1ccc(C2=NOC3CCCCC23)cc1C(F)(F)F (racemic) | – | – | – | – | –
